Experimental data gathered from unrelated publications.
Lines come from different studies, so protocols differ.
Target: Serine/threonine-protein kinase Nek5 (NEK5, Homo sapiens, UniProt Q6P3R8)
Sequence (Q6P3R8 1-708, as in one of the studies): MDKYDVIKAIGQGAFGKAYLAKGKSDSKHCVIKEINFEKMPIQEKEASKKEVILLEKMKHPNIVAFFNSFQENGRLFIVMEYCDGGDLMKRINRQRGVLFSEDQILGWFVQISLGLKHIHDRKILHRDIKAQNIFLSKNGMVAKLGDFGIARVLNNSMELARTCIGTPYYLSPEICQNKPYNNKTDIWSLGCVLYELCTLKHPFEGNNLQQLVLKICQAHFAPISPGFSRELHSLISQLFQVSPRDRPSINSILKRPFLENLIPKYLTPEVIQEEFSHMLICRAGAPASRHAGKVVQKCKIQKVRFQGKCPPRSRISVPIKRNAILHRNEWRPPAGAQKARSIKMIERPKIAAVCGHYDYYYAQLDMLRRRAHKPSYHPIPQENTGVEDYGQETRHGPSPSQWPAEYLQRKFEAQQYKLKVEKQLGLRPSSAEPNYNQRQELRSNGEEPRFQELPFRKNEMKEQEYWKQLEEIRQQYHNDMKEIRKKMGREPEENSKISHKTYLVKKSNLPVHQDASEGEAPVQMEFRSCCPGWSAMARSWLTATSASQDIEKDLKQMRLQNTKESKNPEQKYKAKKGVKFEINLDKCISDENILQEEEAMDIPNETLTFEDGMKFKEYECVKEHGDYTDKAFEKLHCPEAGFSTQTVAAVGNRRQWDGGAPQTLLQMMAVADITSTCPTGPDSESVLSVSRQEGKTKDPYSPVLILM

SMILES	assay	conditions	remaining binding
O=C(c1ccc(Nc2ncc(Cl)c(-c3ccc(Cl)s3)n2)cc1)N1CCC(N2CCCC2)CC1	binding, competition with immobilised ligand	1 µM	0%
N[C@H]1CCN(c2nccc(-c3cnn4ncccc34)n2)C1	binding	1 µM	87%
COc1ccc2c(O[C@@H]3C[C@H]4C(=O)N[C@]5(C(=O)O)CC5/C=C\CCCCC[C@H](NC(=O)OC5CCCC5)C(=O)N4C3)cc(-c3csc(NC(=O)C(C)C)n3)nc2c1C (stereo partly drawn)	cell-free assay, competition with immobilised ligand	1 µM	98%
CCN1CCN(Cc2ccc(C(=O)Nc3ccc(C)c(Oc4ccc5c(c4)CC(=O)N5)c3)cc2C(F)(F)F)CC1	binding, competition with immobilised ligand	1 µM	100%
C[C@H](c1ccc(F)cc1)N(Cc1cccc(C(=O)O)c1)C(=O)c1cnc2ccccc2c1	cell-free assay, competition with immobilised ligand	1 µM	100%
COc1ncc2cc3ccccc3nc2c1C#N	cell-free assay, competition with immobilised ligand	5 µM	88%
Cc1noc([C@H]2C[C@@H](c3ccc(C(F)(F)F)cc3)CN(C(=O)N3CCS(=O)(=O)C3)C2)n1	cell-free assay, competition with immobilised ligand	1 µM	100%
COc1cnc(Nc2cccc(S(N)(=O)=O)c2)nc1N1CCN(c2ccccc2)C(=O)C1	binding, competition with immobilised ligand	1 µM	88%
C=CC(=O)N1CCC(C(=O)NCC(=O)N2CCN(c3nc(-c4cnc(N)nc4C(F)F)nc(N4CCOCC4)n3)CC2)CC1	binding, competition with immobilised ligand	1 µM	100%
O=C(NCCCN1CCOCC1)c1ccc(Nc2ncc(Cl)c(-c3ccc(Cl)s3)n2)cc1	binding, competition with immobilised ligand	1 µM	0%
Cc1cc(NC(=O)c2cccc(S(F)(F)(F)(F)F)c2)cc(-n2ccn3nc(-c4cccnc4)cc23)c1	cell-free assay, competition with immobilised ligand	1 µM	86.8%
C[C@@H]1CCN(c2nccc(-c3cnn4ncccc34)n2)C1	binding	1 µM	100%
CNC(=O)[C@@H]1CC[C@@H](n2c(-c3ccc4cnccc4c3)nc3ccc(C(=O)NCc4cccc(C(N)=O)c4)cc32)C1	binding, competition with immobilised ligand	1 µM	100%
CN(c1nccc(-c2cnn3ncccc23)n1)C1CC1	binding	1 µM	100%
O=C(Nc1cccnn1)N1CCC(=Cc2cccc(Oc3ccc(C(F)(F)F)cn3)c2)CC1	cell-free assay, competition with immobilised ligand	1 µM	97%
Cc1cnn2ncc(-c3ccnc(N(C)C)n3)c2c1	binding	1 µM	100%
CC(=O)N1CCC(c2ccc(C(=O)NC(=N)N)cc2C(F)(F)F)CC1	cell-free assay, competition with immobilised ligand	1 µM	100%
CC1CCCN1c1nccc(-c2cnn3ncccc23)n1 (stereo not drawn)	binding	1 µM	100%
O=C(c1ccc(Nc2nccc(-c3cc4ccccc4s3)n2)cc1)N1CCC(N2CCCC2)CC1	binding, competition with immobilised ligand	1 µM	15%
CN(C)c1ncc(F)c(-c2cnn3ncccc23)n1	binding	1 µM	88%
O=C(NCC1CCOCC1)c1n[nH]cc1NC(=O)c1c(F)cccc1F	binding, competition with immobilised ligand	1 µM	100%
